ChEMBL document CHEMBL1128396, “Synthesis and biological evaluation of a series of new parenteral optically active 3-[[(N-alkylpyridinium-4'-yl)thio]methyl]-2-oxaisocephems” (1995)
Values after ≈ are worked out from the molar mass of the structure shown.

What was measured:
Type in all cases: functional
Escherichia coli = experiment: Antibacterial activity was determined against Escherichia coli NIHJ JC-2 (Gram-negative)
Procedure, shortened: (§1)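 2-fold agar dilution on Müller-Hinton agar. Overnight broth cultures were diluted to about 10^6 CFU/mL, and 10^4 CFU/spot was applied to plates with graded drug concentrations. Plates were incubated 18 h at 37 °C.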

Enterococcus faecalis [1] = experiment: In vitro antibacterial activity against clinical isolates Enterococcus faecalis was determined; procedure, shortened: as §1
Enterococcus faecalis [2] = experiment: Antibacterial activity was determined against Enterococcus faecalis ATCC 21212 (Gram-positive); procedure, shortened: as §1
Klebsiella pneumoniae = experiment: Antibacterial activity was determined against Klebsiella pneumoniae NCTC 9632 (Gram-negative); procedure, shortened: as §1
Mus musculus [3] = experiment: Antibacterial activity was determined against MRSA 5120 at a challenge dose of 7.6*10e7 (cells/mouse) administered subcutaneously; conditions: sc
Procedure, shortened: (§2)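 Cultures were grown overnight at 37 °C in tryptic soy broth (S. aureus, MRSA, E. faecalis) or Müller-Hinton broth (E. coli, S. pneumoniae). Graded doses were given subcutaneously 1 h post-infection. ED50 was calculated by probit from day-7 survival, with 95% confidence limits.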

Mus musculus [4] = experiment: Antibacterial activity was determined against Staphylococcus aureus Smith at a challenge dose of 1.32*10e7 (cells/mouse) administered subcutaneously (value in parentheses indicates 95% CL); conditions: sc
Procedure, shortened: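 Cultures were grown overnight at 37 °C in tryptic soy broth (S. aureus, MRSA, E. faecalis) or Müller-Hinton broth (E. coli, S. pneumoniae). Graded doses were given subcutaneously 1 h post-infection.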

Mus musculus [5] = experiment: Antibacterial activity was determined against Escherichia coli 29 at a challenge dose of 1.35*10e6 (cells/mouse) administered subcutaneously; conditions: sc; procedure, shortened: as §2
Mus musculus [6] = experiment: Antibacterial activity was determined against Enterococcus faecalis C 0063 at a challenge dose of 7.00*10e7 (cells/mouse) administered subcutaneously; conditions: sc; procedure, shortened: as §2
Pseudomonas aeruginosa = experiment: Antibacterial activity was determined against Pseudomonas aeruginosa ATCC 10145 (Gram-negative); procedure, shortened: as §1
Staphylococcus aureus [7] = experiment: In vitro antibacterial activity against clinical isolates methicillin-resistant Staphylococcus aureus was determined
Procedure, shortened: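 2-fold agar dilution on Müller-Hinton agar. Overnight broth cultures were diluted to about 10^6 CFU/mL, and 10^4 CFU/spot was applied to plates with graded drug concentrations.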

Staphylococcus aureus [8] = experiment: Antibacterial activity was determined against Methicillin-resistant Staphylococcus aureus (MRSA) 5038 (Gram-positive)
Staphylococcus aureus [9] = experiment: Antibacterial activity was determined against Staphylococcus aureus FDA 209P (Gram-positive); procedure, shortened: as §1
Staphylococcus aureus [10] = experiment: […] was determined against MRSA 5120
Serratia marcescens = experiment: Antibacterial activity was determined against Serratia marcescens ATCC 12648 (Gram-negative); procedure, shortened: as §1
[11] = test system: Staphylococcus epidermidis; experiment: Antibacterial activity was determined against Staphylococcus epidermidis ATCC 12228 (Gram-positive); procedure, shortened: as §1
Streptococcus pneumoniae = experiment: In vitro antibacterial activity against clinical isolates Ampicillin-insensitive Streptococcus pneumoniae was determined; procedure, shortened: as §1

## CO/N=C(\C(=O)N[C@@H]1C(=O)N2C(C(=O)[O-])=C(C[n+]3cccc4c3CCC4)CS[C@H]12)c1csc(N)n1 [CEFPIROME]
Escherichia coli
  MIC: 0.05 µg/mL (≈ 0.0972 µM)
Enterococcus faecalis [1]
  MIC50: 50 µg/mL (≈ 97.2 µM)
  MIC80: 100 µg/mL (≈ 194 µM)
  MIC90: 100 µg/mL (≈ 194 µM)
Enterococcus faecalis [2]
  MIC: 25 µg/mL (≈ 48.6 µM)
Klebsiella pneumoniae
  MIC: 0.05 µg/mL (≈ 0.0972 µM)
Mus musculus [3]
  ED50: 27.7 mg/kg
Mus musculus [4]
  ED50: 1.72 mg/kg
Mus musculus [5]
  ED50: 0.64 mg/kg
Mus musculus [6]
  ED50: > 100 mg/kg
Pseudomonas aeruginosa
  MIC: 6.25 µg/mL (≈ 12.1 µM)
Staphylococcus aureus [7]
  MIC50: 50 µg/mL (≈ 97.2 µM)
  MIC80: 100 µg/mL (≈ 194 µM)
  MIC90: 100 µg/mL (≈ 194 µM)
Staphylococcus aureus [8]
  MIC: 100 µg/mL (≈ 194 µM)
Staphylococcus aureus [9]
  MIC: 0.39 µg/mL (≈ 0.758 µM)
Staphylococcus aureus [10]
  MIC: 50 µg/mL (≈ 97.2 µM)
Serratia marcescens
  MIC: 0.2 µg/mL (≈ 0.389 µM)
[11]
  MIC: 0.39 µg/mL (≈ 0.758 µM)
Streptococcus pneumoniae
  MIC50: 0.39 µg/mL (≈ 0.758 µM)
  MIC80: 0.78 µg/mL (≈ 1.52 µM)
  MIC90: 0.78 µg/mL (≈ 1.52 µM)
